The subject of series [1] is Mycobacterium tuberculosis. Put plainly: Antitubercular activity against Mycobacterium tuberculosis H37Rv at pH 6.8 by Alamar blue susceptibility assay. In kind it is functional. The method, boiled down: (§1)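 Replicating M. tuberculosis H37Rv cultures; MIC by microplate Alamar Blue assay (MABA) at pH 6.8, run as previously described.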
For series [2], the system named is Mycobacterium tuberculosis. Put plainly: Antitubercular activity against Mycobacterium tuberculosis H37Rv by low oxygen recovery assay. The series is classed as functional. The procedure, abridged: (§2)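 Nonreplicating M. tuberculosis H37Rv cultures; MIC determined by low oxygen recovery assay (LORA), run as previously described.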
In series [3] the test system is Vero. Put plainly: Cytotoxicity against african green monkey Vero cells after 72 hrs. In kind it is cell-based. Conditions: Chlorocebus sabaeus. The method, boiled down:
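VERO green monkey kidney cells exposed to compound for 72 h.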

The nature of series [4]: Selectivity index, ratio of IC50 for Vero cells to IC50 for Mycobacterium tuberculosis H37Rv by Alamar blue susceptibility assay. In kind it is toxicity, cell-based. Conditions: monkey, read-out: Ratio IC50. (Alamar Blue is a resazurin reagent that responds to reducing activity.)
Series [5] in a line: Selectivity index, ratio of IC50 for Vero cells to IC50 for Mycobacterium tuberculosis H37Rv by low oxygen recovery assay. The series is classed as toxicity, cell-based. The conditions noted are these: monkey, read-out: Ratio IC50.
Series [6] can be described thus: Half life in BALB/c mouse at 400 mg/kg, po. In kind it is ADME, organism-based. The arrangement: dose 400 mg/kg, route oral. Conditions: in vivo. The procedure, abridged:
(§3)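 Female BALB/c mice (20-22 g), groups of twelve, single oral 400 mg/kg dose as a 20 mg/mL suspension in 0.5% carboxymethyl cellulose. Retro-orbital blood at 0, 15, 30, 45, 90 and 120 min. Plasma obtained by centrifugation, then precipitated with three volumes of acetonitrile containing internal standard. Parent and metabolites quantified by LC-MS-MS using positive electrospray and selected reaction monitoring.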

Series [7] is described as follows: Cmax in BALB/c mouse at 400 mg/kg, po. The arrangement: dose 400 mg/kg, route oral. Conditions: in vivo. The series is classed as ADME, organism-based. The procedure, abridged:
as §3

Series [8] is described as follows: AUC in BALB/c mouse at 400 mg/kg, po. The series is classed as ADME, organism-based. On the set-up: dose 400 mg/kg, route oral. The conditions noted are these: plasma. The procedure, abridged: as §3
Series [9] relates to Mus musculus. Kind of series: Cmax in BALB/c mouse assessed as 2,8-bis(trifluoromethyl)quinol in-4-ol at 400 mg/kg, po. The conditions noted are these: in vivo. On the set-up: dose 400 mg/kg, route oral. The series is classed as ADME, organism-based. The method, boiled down: as §3
Series [10] deals with Mus musculus. Put plainly: Tmax in BALB/c mouse assessed as 2,8-bis(trifluoromethyl)quinol in-4-ol at 400 mg/kg, po. In kind it is ADME, organism-based. The arrangement: dose 400 mg/kg, route oral. The conditions noted are these: in vivo. The procedure, abridged: as §3
Series [11] has as its system Mus musculus. Kind of series: Plasma concentration in BALB/c mouse assessed as 5-((2,8-bis(trifluoromethyl)qu inolin-4-yloxy)methyl)isoxazole-3-carboxylic acid at 400 mg/kg, po after 3 hrs. In kind it is ADME, organism-based. Conditions: in vivo. The arrangement: dose 400 mg/kg, route oral.
Series [12] relates to Mus musculus. Put plainly: Plasma concentration in BALB/c mouse assessed as 5-((2,8-bis(trifluoromethyl)qu inolin-4-yloxy)methyl)isoxazole-3-carboxylic acid at 400 mg/kg, po after 30 mins. In kind it is ADME, organism-based. The arrangement: dose 400 mg/kg, route oral. The conditions noted are these: in vivo, 0.5 h. The method, boiled down:
as §3

Series [13] deals with Mus musculus. Kind of series: Plasma concentration in BALB/c mouse assessed as 5-((2,8-bis(trifluoromethyl)qu inolin-4-yloxy)methyl)isoxazole-3-carboxylic acid at 400 mg/kg, po after 90 mins. The series is classed as ADME, organism-based. The arrangement: dose 400 mg/kg, route oral. The conditions noted are these: in vivo, 1.5 h. The procedure, abridged:
as §3

Series [14] deals with Mycobacterium tuberculosis. Put plainly: Antitubercular activity against replicating Mycobacterium tuberculosis. The series is classed as functional. The method, boiled down: as §1
The subject of series [15] is Mycobacterium tuberculosis. Put plainly: Antitubercular activity against non replicating Mycobacterium tuberculosis. The series is classed as functional. The method, boiled down:
as §2

The test system of series [16] is Mycobacterium tuberculosis. Put plainly: Antitubercular activity against Mycobacterium tuberculosis infected in macrophages assessed as reduction in colony forming unit. The series is classed as functional.
In series [17] the test system is Mus musculus. Put plainly: Cmax in BALB/c mouse assessed as E-Ethyl 5-[2-(4-quinolinyl)eth enyl]-3-isoxazolecarboxylate at 400 mg/kg, po. In kind it is ADME, organism-based. On the set-up: dose 400 mg/kg, route oral. The conditions noted are these: in vivo. The procedure, abridged:
as §3

In brackets after ≈: the same amount, converted by molar mass.

As to `CCOC(=O)c1cc(COc2cc(C(F)(F)F)nc3c(C(F)(F)F)cccc23)on1`, the MIC – broadly, the lowest concentration that inhibits growth of the organism – turned out to be 0.9 µM (≈ 0.391 µg/mL) in series [1], 12.2 µM (≈ 5.3 µg/mL) in series [2], 0.9 µM (≈ 0.391 µg/mL) in [14] and 12.2 µM (≈ 5.3 µg/mL) in series [15]. Besides, the half-inhibitory concentration (IC50) (usually the concentration needed to halve the response being measured) in series [3] was more than 128 µM. In addition, the selectivity ratio in [4] is more than 144; in [5], more than 10.5. The half-life (in general, how long it takes for the measured level to halve) in series [6] is 1.6 h. In addition, the maximum concentration (Cmax) (commonly the peak of the concentration-time curve) in [7] came to 1 µM; in [9], 2710 ng/mL; in series [17] it was 30 ng/mL. Also, in series [8], the area under the curve (AUC) (in general, concentration integrated over time) is 2.2 µM·h. Moreover, the time to peak (Tmax) (usually the time from dosing to the highest level) in series [10] came to 0.5 h. Further, the Cp in series [11] worked out at 100 ng/mL; in series [12], 400 ng/mL; in series [13] it was 26 ng/mL. Moreover, the 90% effect concentration (EC90) (commonly the point of the concentration-response curve where the effect stands at 90%) in series [16] stood at 4.1 µM.
Regarding `CCOC(=O)c1cc(C(C)(C)Oc2cc(C(F)(F)F)nc3c(C(F)(F)F)cccc23)on1`, the minimal inhibitory concentration (MIC) in series [1] is 6.8 µM (≈ 3.14 µg/mL); in [2], 22.1 µM (≈ 10.2 µg/mL). Moreover, the IC50 in [3] came to 23 µM. The results for the selectivity ratio in series [4] and in series [5] were 0.6 and 1, respectively.
With `CCOC(=O)c1cc(CCc2cc(C(F)(F)F)nc3c(C(F)(F)F)cccc23)on1`, the values for the minimum inhibitory concentration (MIC) in series [1] and in series [2] were 5.7 µM (≈ 2.46 µg/mL) and 12.6 µM (≈ 5.45 µg/mL), respectively. Besides, in series [3], the IC50 was more than 128 µM. The selectivity ratio in series [4] is more than 22.5; in series [5], more than 10.2.
As to `CCOC(=O)c1cc(/C=C\c2ccnc3ccccc23)on1`, the MIC in series [1] amounted to 0.6 µM (≈ 0.177 µg/mL); in series [2], 3 µM (≈ 0.883 µg/mL). The molecule further yielded a 50% inhibitory concentration (IC50) in series [3] of more than 128 µM. Further, the selectivity ratio in series [4] is more than 213; in series [5] it was more than 42.7.
On to `CCOC(=O)c1cc(/C=C\c2cc(C(F)(F)F)nc3ccc(C(F)(F)F)cc23)on1`, for which the 50% inhibitory concentration (IC50) in [3] is more than 128 µM.
Consider `CCOC(=O)c1cc(/C=C/c2ccnc3ccccc23)on1`, for which the MIC in series [1] turned out to be 0.2 µM (≈ 0.0589 µg/mL); in series [2], 2.6 µM (≈ 0.765 µg/mL). Further, the IC50 in series [3] was more than 128 µM. Further, the values for the selectivity ratio in series [4] and in series [5] were more than 640 and more than 49.2, respectively. The half-life in series [6] is 1.9 h. The molecule also returned a Cmax in series [7] of 61.7 µM. The AUC in series [8] worked out at 156 µM·h.
Consider `CCOC(=O)c1cc(C(=O)Nc2cc(C(F)(F)F)nc3c(C(F)(F)F)cccc23)on1`, for which the MIC in series [1] was 29.5 µM (≈ 13.2 µg/mL); in series [2] it was more than 128 µM. For the same molecule, in [3], the half-maximal inhibitory concentration (IC50) was more than 128 µM. Moreover, the selectivity ratio in series [4] was more than 4.3.
As for `CCOC(=O)c1cc(/C=C/c2cc(C(F)(F)F)nc3c(C(F)(F)F)cccc23)on1`, the minimum inhibitory concentration (MIC) in series [1] is 2.7 µM (≈ 1.16 µg/mL); in series [2], 38.9 µM (≈ 16.7 µg/mL). Further, the IC50 in series [3] is more than 128 µM. The selectivity ratio in series [4] was more than 47.5; in [5], more than 3.3.
Turning to `CCOC(=O)c1cc(C(Oc2cc(C(F)(F)F)nc3c(C(F)(F)F)cccc23)c2ccccc2)on1` (stereo not drawn), the MIC in [1] and in series [2] was more than 128 µM each time. Further, the IC50 in series [3] is more than 128 µM.
`O=C(O)c1cc(/C=C/c2ccnc3ccccc23)on1` came in with an IC50 in [3] of more than 128 µM.
For `CCOC(=O)c1cc(C(C)Oc2cc(C(F)(F)F)nc3c(C(F)(F)F)cccc23)on1` (stereo not drawn), the MIC in [1] is 4.2 µM (≈ 1.88 µg/mL); in series [2], 20.7 µM (≈ 9.28 µg/mL). The IC50 in series [3] was more than 128 µM. The selectivity ratio is more than 30.5 in series [4] and more than 6.2 in series [5].
On the same counts, the results for `CCOC(=O)c1cc(CCc2ccnc3ccccc23)on1` are 2.7 µM (≈ 0.8 µg/mL), 22.5 µM (≈ 6.67 µg/mL), more than 128 µM, more than 47.5 and more than 5.7.
In the case of `CCOC(=O)c1cc(/C=C\c2ccnc3ccc(OC)cc23)on1`, the MIC in series [1] was determined as 1.6 µM (≈ 0.519 µg/mL); in [2] it was 2 µM (≈ 0.649 µg/mL). Further, the concentration for half-maximal inhibition (IC50) in [3] is more than 128 µM. The selectivity ratio in series [4] is more than 80; in series [5], more than 64.
On to `CCOC(=O)c1cc(/C=C/c2ccnc3ccc(OC)cc23)on1`, for which the minimum inhibitory concentration (MIC) in series [1] was 0.4 µM (≈ 0.13 µg/mL); in series [2], 1.1 µM (≈ 0.357 µg/mL). This molecule yielded a half-inhibitory concentration (IC50) in series [3] of more than 128 µM. The figures for the selectivity ratio in series [4] and in [5] were more than 320 and more than 116, respectively.
`CCOC(=O)c1cc(/C=C/c2ccc3ncccc3c2)on1`: the results for the MIC in [1] and in [2] were 0.9 µM (≈ 0.265 µg/mL) and 9.3 µM (≈ 2.74 µg/mL), respectively. This molecule also returned an IC50 in series [3] of more than 128 µM. The selectivity ratio was more than 142 in [4] and more than 13.8 in series [5].
Regarding `CCOC(=O)c1cc(-c2cc(C(F)(F)F)nc3c(C(F)(F)F)cccc23)on1`, the MIC was found to be 16.5 µM (≈ 6.67 µg/mL) in [1] and 48.1 µM (≈ 19.4 µg/mL) in [2]. In series [3], the 50% inhibitory concentration (IC50) was more than 128 µM. In addition, the selectivity ratio in [4] is more than 7.8; in [5] it was more than 2.7.
On to `CCCCC(Oc1cc(C(F)(F)F)nc2c(C(F)(F)F)cccc12)c1cc(C(=O)OCC)no1` (stereo not drawn), for which the minimal inhibitory concentration (MIC) in [1] worked out at 116 µM (≈ 56.8 µg/mL); in series [2], 11.9 µM (≈ 5.84 µg/mL). In [3], this molecule displayed a 50% inhibitory concentration (IC50) of 42.7 µM. For the same molecule, the selectivity ratio stood at 0.3 in [4] and 3.6 in series [5].
As to `CCOC(=O)c1cc(/C=C\c2ccc3ncccc3c2)on1`, the results for the MIC in series [1] and in series [2] were 1.3 µM (≈ 0.383 µg/mL) and 12.4 µM (≈ 3.65 µg/mL), respectively. The IC50 in [3] is more than 128 µM. The results for the selectivity ratio in [4] and in series [5] were more than 98.4 and more than 10.3, respectively.
As for `OC(c1cc(C(F)(F)F)nc2c(C(F)(F)F)cccc12)C1CCCCN1` (stereo not drawn) [MEFLOQUINE], the minimum inhibitory concentration (MIC) in series [1] was determined as 13 µM (≈ 4.92 µg/mL); in [2] it was 7 µM (≈ 2.65 µg/mL). This molecule also came in with an IC50 in series [3] of 11 µM. For the same molecule, the selectivity ratio in series [4] amounted to 0.9; in [5], 1.6.
Take `CO[C@H]1/C=C/O[C@@]2(C)Oc3c(C)c(O)c4c(O)c(c(/C=N/N5CCN(C)CC5)c(O)c4c3C2=O)NC(=O)/C(C)=C\C=C\[C@H](C)[C@H](O)[C@@H](C)[C@@H](O)[C@@H](C)[C@H](OC(C)=O)[C@@H]1C` [RIFAMPIN]: the results for the MIC in series [1] and in [2] were 0.1 µM (≈ 0.0823 µg/mL) and 2 µM (≈ 1.65 µg/mL), respectively. Moreover, the selectivity ratio in series [4] is 1220; in series [5] it was 61.

The values above are taken from ChEMBL document CHEMBL1154664, “From serendipity to rational antituberculosis drug discovery of mefloquine-isoxazole carboxylic acid esters” (J Med Chem, 2009).
